Paper PMC8945107 (ACS Omega, 2022)

Key:
PC-3 = test: MTT antiproliferative assay, PC-3; assay type: cell-based; conditions: Homo sapiens, PC-3, 48 h, read-out: IC50 PC-3
Procedure, shortened: (§1)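 Cells in 96-well plates were preincubated 24 h, then exposed to test compound 48 h. MTT solution (5 mg/mL stock) was added for 4 h, medium removed, formazan dissolved in DMSO, plate shaken 1 min and absorbance read at 570 nm. Three independent experiments.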

NCI-H460 = test: MTT antiproliferative assay, NCI-H460; assay type: cell-based; conditions: Homo sapiens, NCI-H460, 48 h, read-out: IC50 NCI-H460
Procedure, shortened: as §1

[1] = system: human bronchial epithelioid cells (HBE); test: MTT antiproliferative / cell viability assay, HBE; assay type: cell-based; conditions: 48 h, read-out: IC50 HBE
Procedure, shortened: as §1

A549 cells [2] = test: Vacuolization, fluorescence inverted microscope; assay type: cell-based, human; conditions: 10 mM NAC with 2 μM 5e; vacuolization 12 h, MTT 24 h
Procedure, shortened: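 A549 cells were given 2 μM test compound for 12, 24 or 36 h, or 1–4 μM for 24 h, and photographed on an inverted fluorescence microscope. For antioxidant co-treatment, 10 mM NAC was combined with 2 μM compound. Vacuolization was imaged at 12 h, and viability was measured by MTT at 24 h (absorbance 570 nm after DMSO solubilisation).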

A549 cells [3] = test: Detection of intracellular ROS; assay type: cell-based, human; conditions: 10 mM NAC with 2 μM 5e, 12 h
Procedure, shortened: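 A549 cells in 6-well plates were pretreated with NAC for 2 h, then treated with test compound. Afterward they were stained with 10 μM DCFH-DA in FBS-free medium for 0.5 h in the incubator and washed twice with PBS. Cells were collected, resuspended in PBS and analysed by flow cytometry.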

| IC50 (PC-3) [nM] | IC50 (NCI-H460) [µM] | SMILES | IC50 [1] [nM] | effect of NAC on vacuolization and cell death induced by 5e (A549 cells [2]) | effect of NAC on ROS level induced by 5e (A549 cells [3]) |
| --- | --- | --- | --- | --- | --- |
| 1130 ± 200 | 3.14 ± 0.57 | COc1cccc2c1C(=O)c1c(O)c3c(c(O)c1C2=O)C[C@@](O)(C(=O)CO)C[C@@H]3O[C@H]1C[C@H](N)[C@H](O)[C@H](C)O1 [DOX, Doxorubicin] | 2540 ± 160 | – | – |
| – | – | CC(=O)N[C@@H](CS)C(=O)O [NAC, N-acetylcysteine] | – | could not remarkably suppress vacuolization and cell death | could inhibit the level of ROS |
